Results as given in ChEMBL document CHEMBL5696442, “Discovery of type II inhibitors of TGFβ-activated kinase 1 (TAK1) and mitogen-activated protein kinase kinase kinase kinase 2 (MAP4K2)” (J Med Chem, 2015).

Assays:
[1] = target: T1, Mitogen-activated protein kinase kinase kinase 7 (Homo sapiens) (UniProt O43318); assay: Inhibition of TAK1 Lys2 labeling site in human A-375 cells at 0.5 uM by KiNativ Profiling analysis relative to control; assay type: cell-based
T1 sequence (whole entry): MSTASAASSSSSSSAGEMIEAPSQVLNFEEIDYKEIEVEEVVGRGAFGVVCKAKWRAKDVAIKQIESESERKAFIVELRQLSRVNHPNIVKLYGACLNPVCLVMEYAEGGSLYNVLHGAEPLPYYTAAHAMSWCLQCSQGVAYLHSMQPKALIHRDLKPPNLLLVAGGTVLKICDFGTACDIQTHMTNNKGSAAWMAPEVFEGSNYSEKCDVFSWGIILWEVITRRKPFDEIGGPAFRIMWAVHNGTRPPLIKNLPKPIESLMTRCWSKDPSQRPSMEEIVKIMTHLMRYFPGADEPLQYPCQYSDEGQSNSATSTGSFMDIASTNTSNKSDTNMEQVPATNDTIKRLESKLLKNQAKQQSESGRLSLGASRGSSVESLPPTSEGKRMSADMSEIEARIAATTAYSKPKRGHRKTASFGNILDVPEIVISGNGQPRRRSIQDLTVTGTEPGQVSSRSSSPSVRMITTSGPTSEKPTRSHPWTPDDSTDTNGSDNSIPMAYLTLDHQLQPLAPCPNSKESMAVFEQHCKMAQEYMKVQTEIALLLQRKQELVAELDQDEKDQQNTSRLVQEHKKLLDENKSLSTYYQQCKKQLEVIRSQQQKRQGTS

[2] = target: T2, Mitogen-activated protein kinase kinase kinase 7 (Homo sapiens, UniProt O43318); assay: Inhibition of TAK1 (unknown origin) Lys2 labeling site by KiNativ Profiling analysis
T2 sequence (O43318 whole entry): T1 sequence (whole entry)

[3] = Half life in Swiss albino mouse at 1 mg/kg, iv measured upto 24 hrs by LC/MS/MS analysis; assay type: ADME, organism-based; conditions: in vivo
Method in brief: (§1)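 Male Swiss albino mice. […] Blood was taken into K2EDTA from three mice per time point, from 0 to 24 h. Plasma was precipitated with acetonitrile and analysed by LC/MS/MS (LLOQ 1.138 ng/mL).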

[4] = target: T3, Tyrosine-protein kinase Fer (Homo sapiens, UniProt P16591); assay: Inhibition of FER (unknown origin) ACT labeling site by KiNativ Profiling analysis
Target sequence in this assay (P16591 whole entry): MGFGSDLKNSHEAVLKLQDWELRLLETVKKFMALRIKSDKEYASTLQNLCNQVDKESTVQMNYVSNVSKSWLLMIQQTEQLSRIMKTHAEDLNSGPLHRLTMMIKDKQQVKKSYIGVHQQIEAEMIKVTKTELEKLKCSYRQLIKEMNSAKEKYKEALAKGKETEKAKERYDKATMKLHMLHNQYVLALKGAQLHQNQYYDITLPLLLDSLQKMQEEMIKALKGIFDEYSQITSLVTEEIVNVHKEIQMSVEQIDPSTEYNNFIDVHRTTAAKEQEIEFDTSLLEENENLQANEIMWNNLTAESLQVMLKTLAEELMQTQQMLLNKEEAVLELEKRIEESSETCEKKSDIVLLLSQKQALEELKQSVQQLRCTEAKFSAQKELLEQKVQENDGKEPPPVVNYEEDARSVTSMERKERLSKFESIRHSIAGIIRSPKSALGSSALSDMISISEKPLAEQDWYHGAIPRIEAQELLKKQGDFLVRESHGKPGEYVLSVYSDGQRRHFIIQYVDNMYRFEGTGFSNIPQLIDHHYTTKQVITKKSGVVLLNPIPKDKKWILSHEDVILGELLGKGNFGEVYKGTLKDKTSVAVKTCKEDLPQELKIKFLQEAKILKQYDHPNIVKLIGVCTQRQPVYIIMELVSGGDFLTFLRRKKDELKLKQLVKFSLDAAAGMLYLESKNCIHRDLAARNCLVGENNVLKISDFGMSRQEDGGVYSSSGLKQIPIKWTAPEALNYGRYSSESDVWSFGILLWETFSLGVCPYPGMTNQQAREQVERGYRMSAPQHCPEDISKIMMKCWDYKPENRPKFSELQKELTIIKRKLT

[5] = target: T4, Mitogen-activated protein kinase 14 (Homo sapiens, UniProt Q16539); assay: Inhibition of p38 alpha (unknown origin) by KiNativ Profiling analysis
[6] = AUC last in Swiss albino mouse at 1 mg/kg, iv measured upto 24 hrs by LC/MS/MS analysis; assay type: ADME, organism-based; conditions: in vivo; method in brief: as §1
[7] = system: BaF3; assay: Antiproliferative activity against parental mouse BaF3 cells harbouring Bcr/Abl assessed reduction in cell viability measured after 48 hrs by Celltiter-glo assay; assay type: functional, cell-based; conditions: BaF3, 48 h
Method in brief: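 Cells were grown with serial dilutions of compound for 48 h, and viability was read by CellTiter-Glo. IC50 was derived from the dose–response curve. Parental Ba/F3 cells were grown in the presence of interleukin 3. The BCR-ABL line is BCR-ABL-dependent Ba/F3.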

[8] = AUC last in Swiss albino mouse at 10 mg/kg, po measured upto 24 hrs by LC/MS/MS analysis; assay type: ADME, organism-based; conditions: in vivo
[9] = Tmax in Swiss albino mouse at 10 mg/kg, po measured upto 24 hrs by LC/MS/MS analysis; assay type: ADME, organism-based; conditions: in vivo
Method in brief: (§2)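 Blood was taken at 0, 0.25, 0.5, 1, 2, 4, 6, 8, 12 and 24 h from three mice per time point, into K2EDTA. Plasma was acetonitrile-precipitated and analyzed by LC/MS/MS (LLOQ 1.138 ng/mL).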

[10] = target: T5, Mitogen-activated protein kinase kinase kinase kinase 2 (Homo sapiens) (UniProt Q12851); assay: Inhibition of MAP4K2 Lys1 labeling site in human A-375 cells at 0.5 uM by KiNativ Profiling analysis relative to control; assay type: cell-based
T5 sequence (whole entry): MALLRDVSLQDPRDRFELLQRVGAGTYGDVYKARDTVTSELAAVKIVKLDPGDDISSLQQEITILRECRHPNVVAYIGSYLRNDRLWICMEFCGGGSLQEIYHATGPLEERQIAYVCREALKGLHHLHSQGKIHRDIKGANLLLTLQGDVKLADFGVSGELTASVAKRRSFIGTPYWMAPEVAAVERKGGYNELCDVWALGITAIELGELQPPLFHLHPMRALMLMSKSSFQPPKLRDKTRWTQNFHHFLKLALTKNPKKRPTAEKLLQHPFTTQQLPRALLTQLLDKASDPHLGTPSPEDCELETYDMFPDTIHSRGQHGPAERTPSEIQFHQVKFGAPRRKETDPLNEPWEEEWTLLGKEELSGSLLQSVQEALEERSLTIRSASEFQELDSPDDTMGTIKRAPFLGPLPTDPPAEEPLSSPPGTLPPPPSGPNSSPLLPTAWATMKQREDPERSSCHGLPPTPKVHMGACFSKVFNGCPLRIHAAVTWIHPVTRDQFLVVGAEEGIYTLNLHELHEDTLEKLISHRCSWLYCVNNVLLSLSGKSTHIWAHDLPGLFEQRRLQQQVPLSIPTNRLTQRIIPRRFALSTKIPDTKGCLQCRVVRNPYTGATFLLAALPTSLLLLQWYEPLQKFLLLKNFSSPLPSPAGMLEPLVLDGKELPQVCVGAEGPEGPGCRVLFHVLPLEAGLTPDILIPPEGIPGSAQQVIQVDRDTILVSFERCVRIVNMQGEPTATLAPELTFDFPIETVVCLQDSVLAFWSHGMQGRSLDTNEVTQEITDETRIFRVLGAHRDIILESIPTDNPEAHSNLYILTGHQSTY

[11] = Cmax in Swiss albino mouse at 10 mg/kg, po measured upto 24 hrs by LC/MS/MS analysis; assay type: ADME, organism-based; conditions: in vivo
[12] = target: T4, Mitogen-activated protein kinase 14; assay: Inhibition of p38 alpha in human Huh-7 cell lysate at 1 uM by KiNativ Profiling analysis relative to control; assay type: subcellular
[13] = target: T6, Tyrosine-protein kinase ABL1 (Homo sapiens, UniProt P00519); assay: Inhibition of ABL ACT labeling site in human Huh-7 cell lysate at 1 uM by KiNativ Profiling analysis relative to control; assay type: subcellular
[14] = system: BaF3; assay: Antiproliferative activity against parental mouse BaF3 cells assessed reduction in cell viability measured after 48 hrs by Celltiter-glo assay; assay type: functional, cell-based; conditions: BaF3, 48 h
[15] = Oral bioavailability in Swiss albino mouse at 10 mg/kg measured upto 24 hrs by LC/MS/MS analysis; assay type: ADME, organism-based; conditions: in vivo; method in brief: as §2
[16] = target: T7, Tyrosine-protein kinase Fes/Fps (Homo sapiens, UniProt P07332); assay: Inhibition of FES (unknown origin) by KiNativ Profiling analysis
[17] = Cmax in Swiss albino mouse at 1 mg/kg, iv measured upto 24 hrs by LC/MS/MS analysis; assay type: ADME, organism-based; conditions: in vivo; method in brief: as §1
[18] = target: T7, Tyrosine-protein kinase Fes/Fps; assay: Inhibition of FES Lys1 labeling site in human Huh-7 cell lysate at 1 uM by KiNativ Profiling analysis relative to control; assay type: subcellular
[19] = target: T8, Mitogen-activated protein kinase kinase kinase kinase 2 (Homo sapiens, UniProt Q12851); assay: Inhibition of MAP4K2 (unknown origin) Lys1 labeling site by KiNativ Profiling analysis
T8 sequence (Q12851 whole entry): T5 sequence (whole entry)

[20] = Volume of distribution at steady state in Swiss albino mouse at 1 mg/kg, iv measured upto 24 hrs by LC/MS/MS analysis; assay type: ADME, organism-based; conditions: in vivo
Method in brief: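 Blood was sampled at 0, 0.083, 0.25, 0.5, 1, 2, 4, 8, 12 and 24 h (three mice per point, K2EDTA). Plasma was precipitated with acetonitrile and quantified by LC/MS/MS (LLOQ 1.138 ng/mL).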

[21] = target: T6, Tyrosine-protein kinase ABL1; assay: Inhibition of ABL Lys1 labeling site in human Huh-7 cell lysate at 1 uM by KiNativ Profiling analysis relative to control; assay type: subcellular
[22] = target: T9, Ephrin type-A receptor 2 (Homo sapiens, UniProt P29317); assay: Inhibition of EphA2 (unknown origin) ACT labeling site by KiNativ Profiling analysis
[23] = target: T10, Mitogen-activated protein kinase kinase kinase 20 (Homo sapiens, UniProt Q9NYL2); assay: Inhibition of ZAK (unknown origin) Lys1 labeling site by KiNativ Profiling analysis
Target sequence in this assay (Q9NYL2 whole entry): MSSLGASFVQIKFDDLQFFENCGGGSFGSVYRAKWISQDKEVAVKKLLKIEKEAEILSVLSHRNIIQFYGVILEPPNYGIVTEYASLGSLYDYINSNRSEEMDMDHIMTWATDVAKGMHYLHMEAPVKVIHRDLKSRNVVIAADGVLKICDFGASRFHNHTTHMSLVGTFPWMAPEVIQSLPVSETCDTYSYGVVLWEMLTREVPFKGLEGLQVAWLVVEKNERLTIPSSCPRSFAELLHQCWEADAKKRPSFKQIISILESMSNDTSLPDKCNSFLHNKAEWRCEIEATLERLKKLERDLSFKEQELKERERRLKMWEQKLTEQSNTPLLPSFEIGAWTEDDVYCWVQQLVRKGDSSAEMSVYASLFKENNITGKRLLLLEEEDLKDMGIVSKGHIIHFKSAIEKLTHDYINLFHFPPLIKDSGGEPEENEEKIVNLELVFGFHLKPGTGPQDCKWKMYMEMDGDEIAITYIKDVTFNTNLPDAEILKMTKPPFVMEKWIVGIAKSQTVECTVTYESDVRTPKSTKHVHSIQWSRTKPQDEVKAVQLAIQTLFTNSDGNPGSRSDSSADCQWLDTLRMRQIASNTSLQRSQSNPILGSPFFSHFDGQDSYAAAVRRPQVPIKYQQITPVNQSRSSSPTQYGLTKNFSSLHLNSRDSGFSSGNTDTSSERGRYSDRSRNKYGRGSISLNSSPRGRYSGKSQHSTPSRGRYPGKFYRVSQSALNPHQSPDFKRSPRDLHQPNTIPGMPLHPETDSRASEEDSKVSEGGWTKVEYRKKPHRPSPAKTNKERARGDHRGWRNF

[24] = target: T10, Mitogen-activated protein kinase kinase kinase 20; assay: Inhibition of ZAK Lys1 labeling site in human Huh-7 cell lysate at 1 uM by KiNativ Profiling analysis relative to control; assay type: subcellular
[25] = target: T9, Ephrin type-A receptor 2; assay: Inhibition of EphA2 ACT labeling site in human Huh-7 cell lysate at 1 uM by KiNativ Profiling analysis relative to control; assay type: subcellular
[26] = target: T11, Tyrosine-protein kinase CSK (Homo sapiens, UniProt P41240); assay: Inhibition of CSK (unknown origin) ACT labeling site by KiNativ Profiling analysis
[27] = target: T11, Tyrosine-protein kinase CSK; assay: Inhibition of CSK ACT labeling site in human Huh-7 cell lysate at 1 uM by KiNativ Profiling analysis relative to control; assay type: subcellular
[28] = target: T3, Tyrosine-protein kinase Fer; assay: Inhibition of FER Lys1 labeling site in human Huh-7 cell lysate at 1 uM by KiNativ Profiling analysis relative to control; assay type: subcellular
Target sequence in this assay (P16591 whole entry, looked up): as the sequence (P16591 whole entry) above

T4 sequence (Q16539 whole entry): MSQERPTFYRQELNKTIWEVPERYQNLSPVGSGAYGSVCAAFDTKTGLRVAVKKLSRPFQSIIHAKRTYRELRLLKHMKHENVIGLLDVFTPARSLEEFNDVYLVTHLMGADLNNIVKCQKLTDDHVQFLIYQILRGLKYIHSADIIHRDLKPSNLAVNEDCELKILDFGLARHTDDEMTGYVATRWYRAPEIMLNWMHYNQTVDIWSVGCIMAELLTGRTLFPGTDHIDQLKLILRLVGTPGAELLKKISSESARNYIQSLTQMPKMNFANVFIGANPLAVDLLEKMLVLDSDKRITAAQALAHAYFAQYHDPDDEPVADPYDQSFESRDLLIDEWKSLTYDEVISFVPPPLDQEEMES
T7 sequence (P07332 whole entry): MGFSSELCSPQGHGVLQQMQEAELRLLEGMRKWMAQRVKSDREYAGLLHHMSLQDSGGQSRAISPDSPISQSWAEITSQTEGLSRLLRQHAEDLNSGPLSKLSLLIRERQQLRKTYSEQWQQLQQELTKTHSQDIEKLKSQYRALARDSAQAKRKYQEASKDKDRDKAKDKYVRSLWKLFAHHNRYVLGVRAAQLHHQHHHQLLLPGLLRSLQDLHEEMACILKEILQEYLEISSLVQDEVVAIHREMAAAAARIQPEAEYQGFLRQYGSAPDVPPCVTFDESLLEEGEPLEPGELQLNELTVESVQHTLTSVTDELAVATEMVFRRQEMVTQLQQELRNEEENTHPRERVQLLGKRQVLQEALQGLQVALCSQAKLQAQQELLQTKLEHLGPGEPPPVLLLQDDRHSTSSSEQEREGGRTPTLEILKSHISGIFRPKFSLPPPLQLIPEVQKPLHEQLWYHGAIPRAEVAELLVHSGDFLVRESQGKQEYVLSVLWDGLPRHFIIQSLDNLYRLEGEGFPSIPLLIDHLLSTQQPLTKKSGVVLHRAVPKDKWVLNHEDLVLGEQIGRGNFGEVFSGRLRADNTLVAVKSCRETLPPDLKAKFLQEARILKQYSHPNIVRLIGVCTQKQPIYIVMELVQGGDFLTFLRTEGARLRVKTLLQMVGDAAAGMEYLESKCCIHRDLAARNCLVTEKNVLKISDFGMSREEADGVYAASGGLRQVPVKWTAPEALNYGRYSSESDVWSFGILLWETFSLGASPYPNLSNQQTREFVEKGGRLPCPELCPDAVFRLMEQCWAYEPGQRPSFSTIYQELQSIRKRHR
T6 sequence (P00519 whole entry): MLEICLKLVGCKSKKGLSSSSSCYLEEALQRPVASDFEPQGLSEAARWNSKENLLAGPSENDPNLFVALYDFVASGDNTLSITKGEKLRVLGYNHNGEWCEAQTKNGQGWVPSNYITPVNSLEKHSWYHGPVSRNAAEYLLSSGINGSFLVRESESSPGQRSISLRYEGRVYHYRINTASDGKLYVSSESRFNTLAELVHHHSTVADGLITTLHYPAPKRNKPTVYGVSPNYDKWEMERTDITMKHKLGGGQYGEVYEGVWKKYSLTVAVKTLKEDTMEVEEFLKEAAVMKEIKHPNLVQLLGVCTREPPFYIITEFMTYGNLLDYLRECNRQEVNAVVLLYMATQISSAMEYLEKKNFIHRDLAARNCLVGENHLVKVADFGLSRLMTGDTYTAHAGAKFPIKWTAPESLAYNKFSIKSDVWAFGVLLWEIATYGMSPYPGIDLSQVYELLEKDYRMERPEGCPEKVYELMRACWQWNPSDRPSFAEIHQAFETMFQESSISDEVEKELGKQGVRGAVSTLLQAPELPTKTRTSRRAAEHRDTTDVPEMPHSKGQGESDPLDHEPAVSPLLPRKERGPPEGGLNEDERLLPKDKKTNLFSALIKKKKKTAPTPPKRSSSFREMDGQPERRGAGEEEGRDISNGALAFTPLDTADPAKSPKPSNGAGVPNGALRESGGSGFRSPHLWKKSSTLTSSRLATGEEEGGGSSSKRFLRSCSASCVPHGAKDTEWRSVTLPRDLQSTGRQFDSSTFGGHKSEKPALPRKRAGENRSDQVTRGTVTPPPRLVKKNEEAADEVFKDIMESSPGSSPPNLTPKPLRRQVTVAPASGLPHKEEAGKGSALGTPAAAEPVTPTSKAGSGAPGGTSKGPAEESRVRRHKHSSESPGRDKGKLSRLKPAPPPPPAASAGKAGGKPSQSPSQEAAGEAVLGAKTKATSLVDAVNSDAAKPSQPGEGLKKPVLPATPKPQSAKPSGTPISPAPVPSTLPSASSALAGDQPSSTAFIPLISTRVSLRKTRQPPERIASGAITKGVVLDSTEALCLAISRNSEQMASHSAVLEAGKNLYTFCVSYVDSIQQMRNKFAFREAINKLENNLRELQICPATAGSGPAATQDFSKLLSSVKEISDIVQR
T9 sequence (P29317 whole entry): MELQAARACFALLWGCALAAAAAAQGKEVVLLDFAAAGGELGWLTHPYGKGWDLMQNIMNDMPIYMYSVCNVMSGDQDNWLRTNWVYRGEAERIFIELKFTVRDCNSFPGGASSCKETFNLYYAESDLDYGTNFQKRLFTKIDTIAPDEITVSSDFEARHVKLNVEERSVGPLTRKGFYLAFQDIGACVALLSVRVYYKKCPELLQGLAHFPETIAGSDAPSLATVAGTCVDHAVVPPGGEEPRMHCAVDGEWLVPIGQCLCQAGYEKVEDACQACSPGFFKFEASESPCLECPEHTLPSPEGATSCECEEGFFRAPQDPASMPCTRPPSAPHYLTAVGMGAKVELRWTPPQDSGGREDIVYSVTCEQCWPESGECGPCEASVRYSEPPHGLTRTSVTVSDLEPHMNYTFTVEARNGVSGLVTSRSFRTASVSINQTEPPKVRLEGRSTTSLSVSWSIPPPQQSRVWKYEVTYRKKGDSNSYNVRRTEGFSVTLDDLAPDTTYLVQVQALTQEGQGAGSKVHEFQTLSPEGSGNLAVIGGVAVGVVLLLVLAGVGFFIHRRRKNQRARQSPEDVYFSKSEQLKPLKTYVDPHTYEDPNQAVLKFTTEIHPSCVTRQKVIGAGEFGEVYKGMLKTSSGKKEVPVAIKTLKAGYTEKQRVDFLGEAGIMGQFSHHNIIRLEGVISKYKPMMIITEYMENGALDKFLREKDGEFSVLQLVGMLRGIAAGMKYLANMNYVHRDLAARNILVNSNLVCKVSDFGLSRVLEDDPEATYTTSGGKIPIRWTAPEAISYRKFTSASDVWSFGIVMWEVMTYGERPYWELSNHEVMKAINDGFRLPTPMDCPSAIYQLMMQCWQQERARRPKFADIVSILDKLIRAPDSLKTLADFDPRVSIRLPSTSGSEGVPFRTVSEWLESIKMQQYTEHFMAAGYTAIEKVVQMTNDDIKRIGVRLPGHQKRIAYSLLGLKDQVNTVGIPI

| SMILES | inhibition [1] [%] | IC50 [2] [µM] | t1/2 [3] [h] | IC50 [4] [µM] | IC50 [5] [µM] | AUClast [6] [ng·h/mL] | IC50 [7] [µM] | AUClast [8] [ng·h/mL] | Tmax [9] [h] | inhibition [10] [%] | Cmax [11] [ng/mL] | inhibition [12] [%] | inhibition [13] [%] | IC50 [14] [µM] | F [15] [%] | IC50 [16] [µM] | Cmax [17] [ng/mL] | inhibition [18] [%] | IC50 [19] [µM] | Vdss [20] [L/kg] | further results |
| --- | --- | --- | --- | --- | --- | --- | --- | --- | --- | --- | --- | --- | --- | --- | --- | --- | --- | --- | --- | --- | --- |
| CCN1CCN(Cc2ccc(NC(=O)c3ccc(C)c(Oc4ncnc5[nH]c(C)cc45)c3)cc2C(F)(F)F)CC1 | 57.7 | 0.0411 | 2.94 | 0.0748 | 0.149 | 554 | 0.02 | 2136 | 4 | > 94 | 233 | 82.8 | 59.6 | > 10 | 38.6 | 0.0697 | 317 | 82.7 | 0.0182 | 5.42 |  |
| CCN1CCN(Cc2ccc(NC(=O)c3ccc(C)c(CCc4cnc5[nH]ccc5c4OC)c3)cc2C(F)(F)F)CC1 | 74.3 | 0.217 |  |  | 0.0701 |  | 0.01 |  |  | 84.3 |  | 91.8 | 92.8 | 4.81 |  |  |  |  | 0.0206 |  | inhibition [21]: 77.2%; IC50 [22]: 0.0771 µM; IC50 [23]: 0.0725 µM; inhibition [24]: > 96%; inhibition [25]: 80.9%; IC50 [26]: 0.0125 µM; inhibition [27]: 89.9% |
| CCN1CCN(Cc2ccc(NC(=O)c3ccc(C)c(Oc4cc(NC)ncn4)c3)cc2C(F)(F)F)CC1 | 78.5 |  |  | 0.577 | 0.25 |  | 0.046 |  |  | 91.3 |  | 98.6 | 74.1 | > 10 |  | 0.252 |  | 78.5 |  |  | inhibition [21]: 58.4%; inhibition [28]: 75.8% |
| CCN1CCN(Cc2ccc(NC(=O)c3ccc(C)c(Oc4ncnc5[nH]ncc45)c3)cc2C(F)(F)F)CC1 | 86.5 | 0.0755 | 0.87 |  | 0.0298 | 167.9 | 0.055 | 186.2 | 0.5 | 89.9 | 61.3 | 96.6 | 93 | 7.91 | 11.1 |  | 280.3 |  | 0.0438 | 6.1 | IC50 [23]: 0.127 µM; inhibition [24]: 95.2% |
| CCN1CCN(Cc2ccc(NC(=O)c3ccc(C)c(Oc4ncnc5cc(OC)c(OC)cc45)c3)cc2C(F)(F)F)CC1 | 83.7 | 0.129 |  | 0.0361 |  |  | 0.092 |  |  | 93.2 |  |  | 80.6 | > 10 |  | 0.0508 |  | 94.7 | 0.0305 |  | inhibition [21]: 78.8%; inhibition [28]: 92.9% |
| CCN1CCN(Cc2ccc(NC(=O)c3ccc(C)c(Oc4ncnc5[nH]ccc45)c3)cc2C(F)(F)F)CC1 | 77.7 | 0.0449 | 2.33 |  | 0.13 | 236.6 | 0.055 | 516.2 | 2 | > 86 | 134 | 85.2 | 74.2 | 8.16 | 21.8 |  | 230.9 |  | 0.0198 | 9.5 |  |
